Results from PMC5335871 (Bioorganic & medicinal chemistry letters, 2016).

Legend:
GPR35 [1] = target: T1, GPR35 (Homo sapiens, UniProt Q9HC97); type: cell-based; conditions: 10 μM Zaprinast as agonist
Procedure, shortened: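 Antagonism measured against a 10 μM Zaprinast agonist challenge in U2OS cells permanently expressing HA-GPR35a and βarr2-GFP. Concentration-effect curves for agonist-mediated receptor activation were analysed by nonlinear regression and fitted to sigmoidal dose-response curves to obtain IC50.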

GPR35 [2] = target: T1, GPR35; conditions: read-out: IC50, antagonism at GPR35; previously identified screening hits; cited from earlier work

T1 sequence (Q9HC97 whole entry): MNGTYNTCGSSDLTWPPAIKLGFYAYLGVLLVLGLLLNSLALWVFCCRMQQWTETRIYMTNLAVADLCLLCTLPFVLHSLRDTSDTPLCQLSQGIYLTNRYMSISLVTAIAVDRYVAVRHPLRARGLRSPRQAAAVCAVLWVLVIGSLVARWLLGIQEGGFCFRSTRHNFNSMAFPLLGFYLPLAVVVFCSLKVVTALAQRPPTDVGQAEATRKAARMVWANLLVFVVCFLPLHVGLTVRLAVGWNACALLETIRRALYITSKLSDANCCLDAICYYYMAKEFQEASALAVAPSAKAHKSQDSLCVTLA

| activity as GPR35 antagonist (in words) (GPR35 [1]) | SMILES | IC50 (GPR35 [2]) [nM] |
| --- | --- | --- |
| devoid of activity | O=C(Nc1ccc2nc(SCc3ccc(Cl)cc3)sc2c1)c1ccccc1C(=O)N1CCCCC1 [Compound 2] |  |
| devoid of activity | O=C(Nc1ccc2nc(SCc3ccc(Cl)cc3)sc2c1)c1ccccc1C(=O)N1CCCC1 [Compound 3] |  |
| inactive | O=C(Nc1ccc2nc(SCc3ccncc3)sc2c1)c1ccccc1C(=O)N1CCOCC1 [Compound 9] |  |
|  | CNC(=S)NN=Cc1c(C(=O)OC)cnn1-c1ccc(F)cc1F [Compound 13] | 160 |
